In the library only some 1.8% were active in any assay of this set; here they are far more common.
Scp1 inh – inhibitors of human Scp-1 phosphatase | Q9GZU7 | Recombinant Scp1, phosphopeptide, malachite green phosphate absorbance | inhibition, % at 20 µM | 0.88% of 340,000 active | AID 493091;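 active means inhibition above about 50% at 20 µM, limit read from the data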;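 further: plate controls were DMSO wells with enzyme for no effect and wells lacking enzyme for full effect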
Target sequence (Q9GZU7 76-261 limits assumed): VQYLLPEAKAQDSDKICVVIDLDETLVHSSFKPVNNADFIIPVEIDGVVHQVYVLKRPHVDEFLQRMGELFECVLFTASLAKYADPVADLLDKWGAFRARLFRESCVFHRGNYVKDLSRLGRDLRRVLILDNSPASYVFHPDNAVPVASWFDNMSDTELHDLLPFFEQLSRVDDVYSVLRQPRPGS
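System: truncated SCP-1 phosphatase (76-261aa); medium: Tris acetate buffer pH 5.5 with MgCl2 and Tween-20; incubation: 45 min room-temperature reaction, 5 min colour, 30 min stabiliser; compound: single 20 µM dose, 1% DMSO; reagent: Phosphorylated 17-residue peptide substrate; read-out: % inhibition at 20 µM; technique: colorimetric free-phosphate detection, absorbance 630 nm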
LMPTP block – blocks human LMPTP phosphatase | AID 651560 | inhibition, % at 20 µM | 0.22% of 360,000 active | recombinant LMPTP-A, OMFP fluorogenic substrate, fluorescence intensity;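 active means compounds that cut the enzyme signal by at least half of the control window in the single-dose screen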;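 further: plate controls were DMSO wells with enzyme plus substrate for no effect and substrate without enzyme for full effect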
Target sequence (P24666 whole entry, looked up): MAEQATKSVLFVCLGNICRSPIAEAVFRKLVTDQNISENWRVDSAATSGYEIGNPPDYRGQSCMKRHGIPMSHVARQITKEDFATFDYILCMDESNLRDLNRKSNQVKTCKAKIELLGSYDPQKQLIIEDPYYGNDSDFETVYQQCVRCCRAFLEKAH
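Test system: LMPTP-A, protein tyrosine phosphatase of low molecular weight; Input: 0.625 nM enzyme; Incubation: 50 min dark incubation at room temperature; Signal: endpoint fluorescence intensity from OMFP dephosphorylation; Read-out basis: % inhibition versus control wells.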
STEP block – blocks human striatal-enriched tyrosine phosphatase; P54829; recombinant STEP, OMFP fluorogenic substrate, fluorescence; inhibition, % at 20 µM; 0.25% of 360,000 active;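 active means inhibition at 20 µM, scaled per plate between control wells, above about 37%, limit read from the data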;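 further: 0% = DMSO with enzyme and substrate and 100% = substrate only without enzyme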
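medium = Bis-Tris buffer pH 6.0, 2.5 mM DTT, 0.005% Tween 20 | test system = STEP (striatal-enriched tyrosine phosphatase) enzyme, cell-free | measure = normalized % inhibition | compound dosing = 20 µM, 1% DMSO | also added = 25 µM OMFP | schedule = reaction 20 min, ambient temperature | measured by = fluorescence read at 480 nm ex / 540 nm em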
DNMT1 inh – DNMT1 (human) enzyme inhibition | DNMT1 molecular beacon, Hinp1I cleavage, fluorescence | inhibition (reported as % activation of signal), % at 10 µM | 0.83% of 360,000 active; in the data active means inhibition above about 50%
SUMO1 PPI mod – alters human SUMO1 binding to SIM partners | P63165 | SUMO1 binding to a labelled peptide, TR-FRET, 1 h | inhibition, % at 20 µM | 0.33% of 360,000 active; in the data active means inhibition above about 37%
Target sequence (P63165 whole entry, looked up): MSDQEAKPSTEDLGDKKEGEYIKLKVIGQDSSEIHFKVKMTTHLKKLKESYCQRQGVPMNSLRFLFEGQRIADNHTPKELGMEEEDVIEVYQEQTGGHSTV
HKDC1 inh – HKDC1 (human) hexokinase inhibition; Q2TB90; recombinant HKDC1, G6PDH/diaphorase resazurin coupled fluorescence; inhibition, % at 20 µM; 0.16% of 340,000 active;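 active means inhibition above about 35% when tested at 20 µM, limit read from the data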;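 further: plate controls were DMSO wells with enzyme for no effect and DMSO wells lacking enzyme for full effect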
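Assay system – recombinant HKDC1 (HK5) hexokinase enzyme, produced in-house · Input – HKDC1 at 5 µg/mL · Reagent – glucose plus 1 mM ATP as hexokinase substrates · Timing – 90 min reaction incubation at room temperature, dark · Measured by – G6PDH/diaphorase-coupled fluorescence, 1 mM NADP, 100 µM resazurin, 525/613 nm · Benchmarks – DMSO-enzyme wells negative, buffer-substituted wells positive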
Scp1 confirm – confirmation of human Scp-1 phosphatase inhibitors | inhibition, % at 20 µM | AID 540281 | 61% of 2,500 active | recombinant SCP-1 catalytic domain, phosphate release, malachite green absorbance | shares compounds with Scp1 inh;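 further: plate controls were DMSO with enzyme for no effect and buffer wells lacking enzyme for full effect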
Scp-1 MG ctr – interferes with malachite green readout, flagging false Scp-1 hits; shares compounds with Scp1 inh; Colorimetric interference counterscreen, malachite green absorbance 630 nm; apparent inhibition (interference), % at 20 µM; 2,500 tested, under 10 active;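 further: compounds added after enzyme reaction finished so only phosphate colour detection is probed; plate controls were DMSO wells with completed Scp-1 reaction for no effect and substrate wells lacking enzyme for full effect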
Scp1 DSF – binds human Scp-1, shifting its melting temperature; shares compounds with Scp1 inh; Recombinant SCP1, Sypro Orange thermal shift Tm; thermal shift relative to vanadate control, % at 40 µM; 25% of 1,500 active; AID 540329;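 active means substances whose mean melting-temperature shift, as a percentage of the reference inhibitor's shift, reaches about 5.3%, limit read from the data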;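 further: 0% = Tm of DMSO wells and 100% = Tm with sodium orthovanadate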
* = called active by the depositor.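 How the source made its calls, unless noted: active means inhibition of at least 30% at 20 µM; inactive means the rest.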

Results for NC(=O)c1ccsc1NC(=O)COC(=O)c1cc(=O)[nH]c2ccccc12 ?
Scp1 inh: 4; LMPTP block: 6; STEP block: -1; DNMT1 inh: 2; SUMO1 PPI mod: 49*; HKDC1 inh: 3

What do the screens show for `O=C1C(Cl)=C(NCCCO)C(=O)c2ccccc21`?
Scp1 inh: 1; LMPTP block: 4; STEP block: 1; DNMT1 inh: -9; SUMO1 PPI mod: -31; HKDC1 inh: 1

How did Cc1ccc(NC(=O)c2cn(-c3cccc(C)n3)cn2)cc1 do in these assays?
Scp1 inh: 67*; LMPTP block: -2; STEP block: 0; DNMT1 inh: -1; SUMO1 PPI mod: 1; HKDC1 inh: -2; Scp1 confirm: -6; Scp-1 MG ctr: -13

What do the screens show for `O=C(N/N=C/c1ccc(F)c(F)c1)c1cc2c(s1)-c1ccccc1CC2`?
Scp1 inh: 62*; LMPTP block: 6; STEP block: 0; DNMT1 inh: 7; SUMO1 PPI mod: 2; HKDC1 inh: 8; Scp1 confirm: 42*; Scp-1 MG ctr: -16; Scp1 DSF: 3

Results for CCOC(=O)C1(C)Oc2ccccc2C(C(=O)OC)=C1C(=O)OC (centres undefined) ?
Scp1 inh: 94*; LMPTP block: 0; STEP block: 2; DNMT1 inh: 7; SUMO1 PPI mod: 1; HKDC1 inh: 2; Scp1 confirm: 53*; Scp-1 MG ctr: -17; Scp1 DSF: -2

Results for Cc1nn(Cc2ccccc2Cl)c(C)c1NC(=O)c1noc(C(C)C)c1[N+](=O)[O-] ?
Scp1 inh: 63*; LMPTP block: -1; STEP block: -1; DNMT1 inh: 0; SUMO1 PPI mod: -9; HKDC1 inh: -2; Scp1 confirm: -113; Scp-1 MG ctr: -10

How did CN(Cc1ccc(Cl)cc1)C(c1cc2ccccc2o1)c1nnnn1C(C)(C)C (centres undefined) do in these assays?
LMPTP block: 3; SUMO1 PPI mod: 0

How did Clc1ccc(C=NN2CCCCCC2)c(Cl)c1 do in these assays?
Scp1 inh: 67*; LMPTP block: 1; STEP block: -1; DNMT1 inh: 3; SUMO1 PPI mod: 2; HKDC1 inh: -3; Scp1 confirm: -14; Scp-1 MG ctr: -19

How did COc1ccc(-c2ccccc2C2=CC(=O)CC(C)(C)C2=O)cc1 do in these assays?
LMPTP block: 2; STEP block: -1; DNMT1 inh: -6; SUMO1 PPI mod: -7

What do the screens show for `Cn1c(=O)c2c(-c3ccccc3)n(-c3cccc(O)c3)cc2n(C)c1=O`?
LMPTP block: -1; STEP block: -2; DNMT1 inh: -11; SUMO1 PPI mod: -17

How did O=C(COC(=O)c1cccnc1Cl)NCc1ccco1 do in these assays?
Scp1 inh: 92*; LMPTP block: -1; STEP block: 0; DNMT1 inh: 1; SUMO1 PPI mod: 10; HKDC1 inh: -2; Scp1 confirm: 70*; Scp-1 MG ctr: -10; Scp1 DSF: -11

Results for Cc1cccc(NC(=O)CSc2nc3[nH]c(=O)cc(O)c3s2)c1 ?
Scp1 inh: 61*; LMPTP block: 1; STEP block: 3; DNMT1 inh: 31; SUMO1 PPI mod: 7; HKDC1 inh: -7; Scp1 confirm: 37*; Scp-1 MG ctr: -12; Scp1 DSF: 14*

Results for CCOC(=O)c1ccc2c(c1)N(C)C(=O)c1ccccc1S2 ?
Scp1 inh: 53*; LMPTP block: -1; STEP block: -2; DNMT1 inh: 0; SUMO1 PPI mod: -1; HKDC1 inh: -2; Scp1 confirm: 3; Scp-1 MG ctr: -10

How did CC(=O)Nc1ccc(NC(=O)CSc2nc(N)c(NC(=O)c3ccccc3F)c(=O)[nH]2)cc1 do in these assays?
Scp1 inh: 53*; LMPTP block: 9; STEP block: 2; DNMT1 inh: 16; SUMO1 PPI mod: 19; HKDC1 inh: -1; Scp1 confirm: 49*; Scp-1 MG ctr: -1; Scp1 DSF: -21

How did CC(C)(C)c1ccc(S(=O)(=O)/N=C2\C=C(NS(=O)(=O)c3ccccc3)C(=O)c3ccccc32)cc1 do in these assays?
Scp1 inh: -15; LMPTP block: 3; STEP block: -1; DNMT1 inh: -29; SUMO1 PPI mod: -4; HKDC1 inh: 27

Results for NC(=O)C1CCN(C(=O)CCc2nc3sc4c(c3c(=O)[nH]2)CCCC4)CC1 ?
Scp1 inh: 58*; LMPTP block: 5; STEP block: 4; DNMT1 inh: 35; SUMO1 PPI mod: 8; HKDC1 inh: 7; Scp1 confirm: 62*; Scp-1 MG ctr: -14; Scp1 DSF: 2

Results for O=C(C(=O)N1CCN(c2ccccc2)CC1)c1ccco1 ?
LMPTP block: -1; SUMO1 PPI mod: 2

Results for CC(=O)Nc1cccc(-c2ccnc3c2CC(C)(C(=O)Nc2ccc(C(C)C)cc2)O3)c1 (centres undefined) ?
LMPTP block: 2; STEP block: -3; DNMT1 inh: -8; SUMO1 PPI mod: 4

What do the screens show for `C[C@H]1CN([C@@H](C)CO)C(=O)CCCn2cc(nn2)CO[C@@H]1CN(C)C(=O)Nc1ccc(-c2cccs2)cc1`?
LMPTP block: 0; STEP block: -1; DNMT1 inh: 11; SUMO1 PPI mod: 2

What do the screens show for `Cc1nc(NC(=O)COC(=O)C2CC2C)c(Cl)cc1Cl` (centres undefined)?
Scp1 inh: 51*; LMPTP block: 0; STEP block: 0; DNMT1 inh: 2; SUMO1 PPI mod: 7; HKDC1 inh: 11; Scp1 confirm: -3; Scp-1 MG ctr: -16

High-throughput results (PubChem BioAssay)
